Source: ChEMBL document CHEMBL3400051, “Five new phorbol esters with cytotoxic and selective anti-inflammatory activities from Croton tiglium” (Bioorg Med Chem Lett, 2015)

Legend:
K562 = test: Cytotoxicity against human K562 cells assessed as cell viability after 72 hrs by CCK8 assay; type: functional, cell-based; conditions: K562, 72 h
Summary of the method: (§1)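 Cells grown in RPMI or DMEM with 10% FBS and 1% penicillin/streptomycin at 37 °C, 5% CO2. Seeded at 400-800 cells/well in 384-well plates, treated with a range of compound concentrations or solvent control for 72 h. CCK8 reagent added, absorbance read at 450 nm; IC50 from dose-response curves. Taxol positive control.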

MOLT-4 = test: Cytotoxicity against human MOLT4 cells assessed as cell viability after 72 hrs by CCK8 assay; type: functional, cell-based; conditions: MOLT-4, 72 h; summary of the method: as §1
[1] = Cytotoxicity against human U937 cells assessed as cell viability after 72 hrs by CCK8 assay; type: functional, cell-based; conditions: U-937, 72 h; summary of the method: as §1
HeLa = test: Cytotoxicity against human HeLa cells assessed as cell viability after 72 hrs by CCK8 assay; type: functional, cell-based; summary of the method: as §1
DU-145 = test: Cytotoxicity against human DU145 cells assessed as cell viability after 72 hrs by CCK8 assay; type: functional, cell-based; conditions: DU-145, 72 h; summary of the method: as §1
NCI-H1975 = test: Cytotoxicity against human NCI-H1975 cells assessed as cell viability after 72 hrs by CCK8 assay; type: functional, cell-based; conditions: NCI-H1975, 72 h; summary of the method: as §1
[2] = Cytotoxicity against human HL60 cells assessed as cell viability after 72 hrs by CCK8 assay; type: functional, cell-based; conditions: HL-60, 72 h; summary of the method: as §1
HEK-293T = test: Cytotoxicity against human 293T cells after 44 hrs by MTT assay; type: cell-based
Summary of the method: (§2)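 Cells cultured in 88% DMEM, 12% FBS, 100 units/mL penicillin and streptomycin. Seeded at 2 × 10^5 cells/mL, 24 h at 37 °C in 5% CO2, then medium replaced with compound in growth medium at 80, 40, 20, 10 and 5 concentrations for 44 h. MTT (5 mg/mL) added for a further 4 h; absorbance at 490 nm. Untreated cells as negative control, Taxol positive control.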

[3] = Cytotoxicity against human LX2 cells after 44 hrs by MTT assay; type: cell-based; conditions: LX-2, 44 h; summary of the method: as §2
[4] = molecular target: T1, Prostaglandin G/H synthase 1 (Ovis aries, UniProt P05979); test: Inhibition of ovine COX1 using fluorometric substrate after 15 mins
T1 sequence (P05979 whole entry): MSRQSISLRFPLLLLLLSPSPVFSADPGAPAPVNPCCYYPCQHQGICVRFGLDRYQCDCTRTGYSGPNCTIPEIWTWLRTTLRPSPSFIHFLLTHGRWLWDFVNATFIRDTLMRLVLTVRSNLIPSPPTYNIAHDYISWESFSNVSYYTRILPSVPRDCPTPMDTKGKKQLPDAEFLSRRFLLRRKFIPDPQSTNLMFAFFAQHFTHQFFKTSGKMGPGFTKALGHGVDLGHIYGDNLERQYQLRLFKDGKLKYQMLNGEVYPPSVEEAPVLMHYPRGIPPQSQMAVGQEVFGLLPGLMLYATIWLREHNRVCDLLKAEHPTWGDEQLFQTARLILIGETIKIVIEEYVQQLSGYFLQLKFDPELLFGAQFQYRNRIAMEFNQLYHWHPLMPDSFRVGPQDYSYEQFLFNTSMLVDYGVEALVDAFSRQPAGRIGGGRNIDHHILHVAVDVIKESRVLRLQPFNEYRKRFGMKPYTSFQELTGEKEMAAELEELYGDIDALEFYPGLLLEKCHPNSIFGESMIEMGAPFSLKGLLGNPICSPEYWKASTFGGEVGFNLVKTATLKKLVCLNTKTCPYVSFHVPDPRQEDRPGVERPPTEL

[5] = molecular target: T2, Prostaglandin G/H synthase 2 (Homo sapiens, UniProt P35354)
T2 sequence (P35354 whole entry): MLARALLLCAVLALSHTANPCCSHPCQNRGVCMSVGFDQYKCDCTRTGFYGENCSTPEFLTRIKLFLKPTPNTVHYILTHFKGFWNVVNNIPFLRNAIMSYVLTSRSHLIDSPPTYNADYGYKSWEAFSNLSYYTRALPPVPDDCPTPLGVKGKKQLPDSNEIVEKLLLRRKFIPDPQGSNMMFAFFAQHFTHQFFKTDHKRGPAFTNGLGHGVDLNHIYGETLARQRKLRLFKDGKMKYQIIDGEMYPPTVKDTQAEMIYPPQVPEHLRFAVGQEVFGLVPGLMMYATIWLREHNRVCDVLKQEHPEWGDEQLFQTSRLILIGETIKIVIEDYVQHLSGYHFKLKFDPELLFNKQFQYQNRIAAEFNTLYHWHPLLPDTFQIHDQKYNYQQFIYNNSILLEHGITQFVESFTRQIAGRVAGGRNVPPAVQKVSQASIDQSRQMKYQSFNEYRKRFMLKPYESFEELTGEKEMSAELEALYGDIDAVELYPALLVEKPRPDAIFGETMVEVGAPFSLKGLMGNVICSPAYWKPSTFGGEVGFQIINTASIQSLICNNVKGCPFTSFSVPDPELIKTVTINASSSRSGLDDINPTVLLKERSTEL

MCF7 = test: Cytotoxicity against human MCF7 cells assessed as cell viability after 72 hrs by CCK8 assay; type: functional, cell-based; conditions: MCF7, 72 h; summary of the method: as §1
A549 = test: Cytotoxicity against human A549 cells assessed as cell viability after 72 hrs by CCK8 assay; type: functional, cell-based; conditions: A549, 72 h; summary of the method: as §1
[6] = Cytotoxicity against human SGC7901 cells assessed as cell viability after 72 hrs by CCK8 assay; type: functional, cell-based; conditions: SGC-7901, 72 h; summary of the method: as §1

C/C=C(\C)C(=O)O[C@@H]1[C@@H](C)[C@@]2(O)[C@@H](C=C(CO)C[C@]3(O)C(=O)C(C)=C[C@@H]23)[C@@H]2C(C)(C)[C@]12OC(=O)C(C)CC (stereo partly drawn)
IC50 (K562): 2.2 µM | IC50 (MOLT-4): 1 µM | IC50 [1]: 2.6 µM | IC50 (HeLa): 10 µM | IC50 (DU-145): 5 µM | IC50 (NCI-H1975): 10 µM | IC50 [2]: 1.2 µM | IC50 (HEK-293T): 157 µM | IC50 [3]: > 500 µM | IC50 [4]: > 50 µM | IC50 [5]: > 50 µM

C/C=C(\C)C(=O)O[C@@H]1[C@@H](C)[C@@]2(O)[C@@H](C=C(CO)C[C@]3(O)C(=O)C(C)=C[C@@H]23)[C@@H]2C(C)(C)[C@]12OC(=O)C(C)C
IC50 (K562): 4.4 µM | IC50 (MOLT-4): 1.1 µM | IC50 [1]: 5.5 µM | IC50 (MCF7): > 50 µM | IC50 (HeLa): 9.2 µM | IC50 (DU-145): 1.1 µM | IC50 (A549): 32 µM | IC50 [6]: 43 µM | IC50 (NCI-H1975): 10 µM | IC50 [2]: 1.2 µM | IC50 (HEK-293T): 171 µM | IC50 [3]: > 500 µM | IC50 [4]: > 50 µM | IC50 [5]: > 50 µM

CC(=O)O[C@@H]1[C@@H](C)[C@@]2(O)[C@@H](C=C(CO)C[C@]3(O)C(=O)C(C)=C[C@@H]23)[C@@H]2C(C)(C)[C@]12OC(=O)C(C)C
IC50 (K562): 4 µM | IC50 (MOLT-4): 2.4 µM | IC50 [1]: 6.8 µM | IC50 (MCF7): 13 µM | IC50 (HeLa): 3.9 µM | IC50 (DU-145): 7.2 µM | IC50 (A549): 5.8 µM | IC50 [6]: 13 µM | IC50 (NCI-H1975): 10 µM | IC50 [2]: 12 µM | IC50 (HEK-293T): 292 µM | IC50 [3]: > 500 µM | IC50 [4]: > 50 µM | IC50 [5]: > 50 µM

CCC(C)C(=O)O[C@@]12[C@H](OC(=O)c3ccccc3)[C@@H](C)[C@@]3(O)[C@@H](C=C(CO)C[C@]4(O)C(=O)C(C)=C[C@@H]34)[C@@H]1C2(C)C (stereo partly drawn)
IC50 (K562): 15 µM | IC50 (MOLT-4): 12 µM | IC50 [1]: 17 µM | IC50 (MCF7): 20 µM | IC50 (HeLa): 4.6 µM | IC50 (DU-145): 4.3 µM | IC50 (A549): 6.9 µM | IC50 [6]: 10 µM | IC50 (NCI-H1975): 3.3 µM | IC50 [2]: 6.8 µM | IC50 (HEK-293T): 420 µM | IC50 [3]: > 500 µM | IC50 [4]: 0.14 µM | IC50 [5]: 8.5 µM

C/C=C(\C)C(=O)O[C@@H]1[C@@H](C)[C@@]2(O)[C@@H](C(=O)C(CO)=C[C@]3(O)C(=O)C(C)=C[C@@H]23)[C@@H]2C(C)(C)[C@]12OC(=O)C(C)CC (stereo partly drawn)
IC50 (K562): 17 µM | IC50 (MOLT-4): 4.8 µM | IC50 [1]: 21 µM | IC50 (MCF7): 20 µM | IC50 (HeLa): 5 µM | IC50 (DU-145): 10 µM | IC50 (A549): 19 µM | IC50 [6]: 23 µM | IC50 (NCI-H1975): 10 µM | IC50 [2]: 10 µM | IC50 (HEK-293T): 455 µM | IC50 [3]: > 500 µM | IC50 [4]: > 50 µM | IC50 [5]: > 50 µM

CCC(C)C(=O)O[C@@]12[C@H](O)[C@@H](C)[C@]3(O)[C@@H]4C=C(C)C(=O)[C@@H]4CC(CO)=C[C@H]3[C@@H]1C2(C)C (stereo partly drawn)
IC50 (K562): 8 µM | IC50 (MOLT-4): 9.9 µM | IC50 [1]: 18 µM | IC50 (MCF7): 24 µM | IC50 (HeLa): 10 µM | IC50 (DU-145): 10 µM | IC50 (A549): 4.5 µM | IC50 [6]: 5.4 µM | IC50 (NCI-H1975): 3.3 µM | IC50 [2]: 9.8 µM | IC50 (HEK-293T): 191 µM | IC50 [3]: > 500 µM | IC50 [4]: > 50 µM | IC50 [5]: > 50 µM

CCC(C)C(=O)O[C@@]12[C@H](OC(C)=O)[C@@H](C)[C@@]3(O)[C@@H](C(=O)C(CO)=C[C@]4(O)C(=O)C(C)=C[C@@H]34)[C@@H]1C2(C)C (stereo partly drawn)
IC50 (K562): 7.2 µM | IC50 (MOLT-4): 10 µM | IC50 [1]: 14 µM | IC50 (MCF7): > 50 µM | IC50 (HeLa): 10 µM | IC50 (DU-145): 11 µM | IC50 (A549): > 50 µM | IC50 [6]: > 50 µM | IC50 (NCI-H1975): 10 µM | IC50 [2]: 9.9 µM | IC50 (HEK-293T): 147 µM | IC50 [3]: 352 µM | IC50 [4]: > 50 µM | IC50 [5]: > 50 µM

CC(=O)O[C@H]1C(=O)[C@@]2(C)[C@H]([C@H](OC(=O)c3ccccc3)[C@]3(O)C[C@H](OC(=O)[C@H](O)[C@@H](NC(=O)c4ccccc4)c4ccccc4)C(C)=C1C3(C)C)[C@]1(OC(C)=O)CO[C@@H]1C[C@@H]2O [PACLITAXEL]
IC50 (K562): 0.0052 µM | IC50 (MOLT-4): 0.0022 µM | IC50 [1]: 0.0025 µM | IC50 (MCF7): 0.0062 µM | IC50 (DU-145): 0.0034 µM | IC50 [6]: 0.0051 µM | IC50 (NCI-H1975): 0.0077 µM | IC50 [2]: 0.0018 µM
